The subject of assay [1] is Rattus norvegicus. Put plainly: Antihyperlipidemic activity in triton WR-1339-induced Charles-Foster rat assessed as decrease in plasma triglyceride level at 100 mg/kg, po after 18 hrs relative to control. More on the design: scale not given: the % may be the effect or the level left. The assay is classed as functional. Summed up: (§1)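 Male adult Charles Foster rats (200–225 g), six per group; hyperlipidemia induced by triton WR-1339 400 mg/kg i.p.; test agent macerated with 0.2% w/v gum acacia in water and given orally at the same time, with diet withdrawn; vehicle to controls. After 18 h, plasma was obtained by centrifugation at 2500 g, 4 °C, 10 min and diluted 1:3 in saline. Mean ± SD; Student's t-test.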

The subject of assay [2] is Rattus norvegicus. Description: Antihyperlipidemic activity in triton WR-1339-induced Charles-Foster rat assessed as decrease in plasma total cholesterol level at 100 mg/kg, po after 18 hrs relative to control. The assay is classed as functional. More on the design: scale not given: the % may be the effect or the level left. In a few lines: as §1
Assay [3] concerns Rattus norvegicus. Description: Antihyperlipidemic activity in triton WR-1339-induced Charles-Foster rat assessed as decrease in plasma phospholipid level at 100 mg/kg, po after 18 hrs relative to control. In kind it is functional. Set-up: scale not given: the % may be the effect or the level left. Summed up: as §1
For assay [4], the system named is Rattus norvegicus. Put plainly: Antihyperlipidemic activity in triton WR-1339-induced Charles-Foster rat assessed as increase in post heparin lipolytic activity at 100 mg/kg, po after 18 hrs by spectrophotometric analysis relative to control. The assay is classed as functional. Summed up:
(§2)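 Triton WR-1339 400 mg/kg i.p. in male Charles Foster rats (six per group), with test agent in 0.2% gum acacia given orally at the same time. Post-heparin plasma lipolytic activity read after 18 h as nmol free fatty acids formed/h/ml plasma; percent change; mean ± SD; t-test.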

In assay [5] the test system is Rattus norvegicus. Put plainly: Antihyperlipidemic activity in triton WR-1339-induced Charles-Foster rat assessed as increase in post heparin lipolytic activity at 50 mg/kg, po after 18 hrs by spectrophotometric analysis relative to control. In kind it is functional. Summed up: as §2
Assay [6] has as its system Rattus norvegicus. Description: Antihyperlipidemic activity in triton WR-1339-induced Charles-Foster rat assessed as decrease in plasma total cholesterol level at 50 mg/kg, po after 18 hrs relative to control. The assay is classed as functional. Set-up: scale not given: the % may be the effect or the level left. Summed up:
as §1

In assay [7] the test system is Rattus norvegicus. Put plainly: Antihyperlipidemic activity in triton WR-1339-induced Charles-Foster rat assessed as decrease in plasma triglyceride level at 50 mg/kg, po after 18 hrs relative to control. The assay is classed as functional. More on the design: scale not given: the % may be the effect or the level left. Summed up:
as §1

Assay [8] relates to Rattus norvegicus. Description: Antihyperlipidemic activity in triton WR-1339-induced Charles-Foster rat assessed as increase in post heparin lipolytic activity at 200 mg/kg, po after 18 hrs by spectrophotometric analysis relative to control. The assay is classed as functional. In a few lines:
as §2

The subject of assay [9] is Rattus norvegicus. Put plainly: Antihyperlipidemic activity in triton WR-1339-induced Charles-Foster rat assessed as decrease in plasma triglyceride level at 200 mg/kg, po after 18 hrs relative to control. More on the design: scale not given: the % may be the effect or the level left. In kind it is functional. Summed up: as §1
In assay [10] the test system is Rattus norvegicus. Description: Antihyperlipidemic activity in triton WR-1339-induced Charles-Foster rat assessed as decrease in plasma VLDL level at 100 mg/kg, po after 18 hrs. The assay is classed as functional, organism-based. More on the design: dose 100 mg/kg. Summed up: as §1
The subject of assay [11] is Rattus norvegicus. Description: Antihyperlipidemic activity in triton WR-1339-induced Charles-Foster rat assessed as increase in plasma HDL level at 100 mg/kg, po after 18 hrs. The assay is classed as functional, organism-based. Set-up: dose 100 mg/kg. Summed up:
as §1

The test system of assay [12] is Rattus norvegicus. Put plainly: Antihyperlipidemic activity in triton WR-1339-induced Charles-Foster rat assessed as increase in liver lipoprotein lipase activity at 100 mg/kg, po after 18 hrs. In kind it is functional, organism-based. Set-up: dose 100 mg/kg.
The subject of assay [13] is Rattus norvegicus. Put plainly: Antihyperlipidemic activity in triton WR-1339-induced Charles-Foster rat assessed as decrease in plasma LDL level at 100 mg/kg, po after 18 hrs. The assay is classed as functional, organism-based. Set-up: dose 100 mg/kg. Summed up:
as §1

The test system of assay [14] is Rattus norvegicus. Put plainly: Antihyperlipidemic activity in triton WR-1339-induced Charles-Foster rat assessed as decrease in plasma total cholesterol level at 200 mg/kg, po after 18 hrs relative to control. The assay is classed as functional. More on the design: scale not given: the % may be the effect or the level left. In a few lines:
as §1

Assay [15] deals with Rattus norvegicus. Put plainly: Antihyperlipidemic activity in triton WR-1339-induced Charles-Foster rat assessed as decrease in plasma phospholipid level at 200 mg/kg, po after 18 hrs relative to control. In kind it is functional. Set-up: scale not given: the % may be the effect or the level left. In a few lines: as §1
Assay [16] deals with Rattus norvegicus. Description: Antihyperlipidemic activity in triton WR-1339-induced Charles-Foster rat assessed as decrease in plasma phospholipid level at 50 mg/kg, po after 18 hrs relative to control. Set-up: scale not given: the % may be the effect or the level left. The assay is classed as functional. In a few lines: as §1

SMILES strings stand for the structures. Active and inactive are the calls of the source. No cut-off for these calls is given here.

19 molecules from ChEMBL document CHEMBL2390870, “Coumarin chalcone fibrates: a new structural class of lipid lowering agents” (2013) can be followed below.

Consider `CCOC(=O)CCCOc1ccc(C(=O)/C=C/c2cc(C(C)CC)c3oc(=O)c(C(=O)OCC)cc3c2)cc1` (stereo unspecified), for which the Activity with Rattus norvegicus [1] amounted to 12%; in the assay on Rattus norvegicus [2] it was 13%; in the assay with Rattus norvegicus [3] it was 12%; with Rattus norvegicus [4], 7%.

Turning to `CCC(C)c1cc(/C=C/C(=O)c2ccc(OC(C)(C)C(=O)O)cc2)cc2cc(C(=O)O)c(=O)oc12` (stereo unspecified), the Activity in the assay with Rattus norvegicus [1] stood at 9%; with Rattus norvegicus [2], 8%; in the assay with Rattus norvegicus [3], 8%; with Rattus norvegicus [4] it was 4%.

With `CCOC(=O)CCCOc1ccc(C(=O)/C=C/c2cc(C(C)(C)C)c3oc(=O)c(C(=O)OCC)cc3c2)cc1`, the Activity is reported as 11% with Rattus norvegicus [1], 12% with Rattus norvegicus [2], 11% in the assay with Rattus norvegicus [3] and 5% in the assay with Rattus norvegicus [4].

In the case of `CCOC(=O)COc1ccc(C(=O)/C=C/c2cc(C(C)(C)C)c3oc(=O)c(C(=O)OCC)cc3c2)cc1`, the Activity in the assay on Rattus norvegicus [1] is on record as 11%; with Rattus norvegicus [2], 13%; in the assay with Rattus norvegicus [3], 11%; with Rattus norvegicus [4], 5%.

Regarding `CCOC(=O)c1cc2cc(/C=C/C(=O)c3ccc(OC(CC)C(=O)OCC)cc3)cc(C)c2oc1=O` (stereo unspecified), the Activity is given as 14% in the assay with Rattus norvegicus [1], 14% in the assay with Rattus norvegicus [2], 15% in the assay with Rattus norvegicus [3] and 10% in the assay on Rattus norvegicus [4].

Regarding `Cc1ccc(C)c(OCCCC(C)(C)C(=O)O)c1` [GEMFIBROZIL], the Activity came to 33% in the assay on Rattus norvegicus [1], 32% in the assay with Rattus norvegicus [2], 30% with Rattus norvegicus [3] and 19% in the assay with Rattus norvegicus [4].

Turning to `Cc1cc(/C=C/C(=O)c2ccc(OC(C)C(=O)O)cc2)cc2cc(C(=O)O)c(=O)oc12` (stereo unspecified), the Activity in the assay with Rattus norvegicus [5] came out at 12%; with Rattus norvegicus [6], 16%; with Rattus norvegicus [7], 14%; in the assay with Rattus norvegicus [8] it was 17%; in the assay on Rattus norvegicus [9], 26%; in the assay on Rattus norvegicus [1], 25%. The Activity was 26% in the assay with Rattus norvegicus [2]; 24% in the assay with Rattus norvegicus [3]; 27% in the assay on Rattus norvegicus [14]; 17% in the assay on Rattus norvegicus [4]; 24% in the assay on Rattus norvegicus [15]; 15% in the assay with Rattus norvegicus [16]. Further, the outcome in the assay with Rattus norvegicus [10], in the assay with Rattus norvegicus [11], in the assay on Rattus norvegicus [12] and in the assay on Rattus norvegicus [13] was Active.

For `CC(C)c1cc(/C=C/C(=O)c2ccc(OCC(=O)O)cc2)cc2cc(C(=O)O)c(=O)oc12`, the Activity in the assay with Rattus norvegicus [1] was found to be 8%; with Rattus norvegicus [2], 9%; in the assay on Rattus norvegicus [3] it was 7%; with Rattus norvegicus [4], 3%.

In the case of `CCC(C)c1cc(/C=C/C(=O)c2ccc(OCC(=O)O)cc2)cc2cc(C(=O)O)c(=O)oc12` (stereo unspecified), the Activity with Rattus norvegicus [1] came to 9%; with Rattus norvegicus [2] it was 8%; in the assay with Rattus norvegicus [3], 9%; in the assay with Rattus norvegicus [4] it was 3%.

As to `CCOC(=O)COc1ccc(C(=O)/C=C/c2cc(C)c3oc(=O)c(C(=O)OCC)cc3c2)cc1`, the Activity worked out at 8% in the assay with Rattus norvegicus [1], 6% in the assay on Rattus norvegicus [2], 8% in the assay on Rattus norvegicus [3] and 2% in the assay on Rattus norvegicus [4].

On to `CCOC(=O)COc1ccc(C(=O)/C=C/c2cc(C(C)CC)c3oc(=O)c(C(=O)OCC)cc3c2)cc1` (stereo unspecified), for which the Activity stood at 11% in the assay with Rattus norvegicus [1], 11% with Rattus norvegicus [2], 12% with Rattus norvegicus [3] and 8% with Rattus norvegicus [4].

As for `CCOC(=O)C(C)Oc1ccc(C(=O)/C=C/c2cc(C)c(O)c(C=O)c2)cc1` (stereo unspecified), the Activity in the assay on Rattus norvegicus [1] turned out to be 11%; with Rattus norvegicus [2] it was 12%; in the assay on Rattus norvegicus [3], 13%; in the assay with Rattus norvegicus [4], 6%.

With `CCOC(=O)COc1ccc(C(=O)/C=C/c2cc(C(C)C)c3oc(=O)c(C(=O)OCC)cc3c2)cc1`, the Activity amounted to 22% in the assay on Rattus norvegicus [1], 21% with Rattus norvegicus [2], 20% in the assay on Rattus norvegicus [3] and 15% in the assay on Rattus norvegicus [4].

Regarding `CCOC(=O)CCCOc1ccc(C(=O)/C=C/c2cc(C)c3oc(=O)c(C(=O)OCC)cc3c2)cc1`, the Activity in the assay with Rattus norvegicus [1] was 16%; in the assay with Rattus norvegicus [2] it was 19%; in the assay on Rattus norvegicus [3], 17%; with Rattus norvegicus [4], 12%.

`CCOC(=O)c1cc2cc(/C=C/C(=O)c3ccc(OC(C)(C)C(=O)OCC)cc3)cc(C(C)CC)c2oc1=O` (stereo unspecified): the Activity was determined as 13% in the assay with Rattus norvegicus [5]; 18% with Rattus norvegicus [6]; 16% in the assay on Rattus norvegicus [7]; 15% with Rattus norvegicus [8]; 25% in the assay with Rattus norvegicus [9]; 23% with Rattus norvegicus [1]. The Activity is 22% with Rattus norvegicus [2]; 23% in the assay on Rattus norvegicus [3]; 23% with Rattus norvegicus [14]; 15% in the assay with Rattus norvegicus [4]; 24% in the assay on Rattus norvegicus [15]; 16% in the assay on Rattus norvegicus [16].

As for `CCOC(=O)c1cc2cc(/C=C/C(=O)c3ccc(OC(C)C(=O)OCC)cc3)cc(C(C)CC)c2oc1=O` (stereo unspecified), the Activity was determined as 9% in the assay with Rattus norvegicus [1], 10% with Rattus norvegicus [2], 9% with Rattus norvegicus [3] and 5% in the assay on Rattus norvegicus [4].

`CCOC(=O)C(C)Oc1ccc(C(=O)/C=C/c2cc(C=O)c(O)c(C(C)CC)c2)cc1` (stereo unspecified): the Activity in the assay with Rattus norvegicus [1] is 11%; in the assay with Rattus norvegicus [2] it was 13%; in the assay on Rattus norvegicus [3], 11%; with Rattus norvegicus [4] it was 5%.

For `CCOC(=O)c1cc2cc(/C=C/C(=O)c3ccc(OC(C)(C)C(=O)OCC)cc3)cc(C)c2oc1=O`, the Activity in the assay on Rattus norvegicus [1] is on record as 8%; in the assay with Rattus norvegicus [2], 10%; with Rattus norvegicus [3], 10%; with Rattus norvegicus [4], 5%.

For the molecule `CCOC(=O)c1cc2cc(/C=C/C(=O)c3ccc(OC(C)C(=O)OCC)cc3)cc(C)c2oc1=O` (stereo unspecified), the Activity is on record as 11% in the assay with Rattus norvegicus [1], 10% in the assay on Rattus norvegicus [2], 12% in the assay with Rattus norvegicus [3] and 6% with Rattus norvegicus [4].
